We go through one compound from ChEMBL document CHEMBL1135739, “Radiolabeled amino acids for tumor imaging with PET: radiosynthesis and biological evaluation of 2-amino-3-[18F]fluoro-2-methylpropanoic acid and 3-[18F]fluoro-2-methyl-2-(methylamino)propanoic acid” (J Med Chem, 2002).

“And” between values parts separate entries of the source, which are not always exact repeats. Equal entries are not always repeated.

For data set [1], the species on record is Rattus norvegicus. Put plainly: Radioactivity distribution in testis of normal fischer rat after injection of [18F]-fluoro-2-methyl-2-(methylamino)propanoic acid after 60 min. The settings on record: in vivo, 1 h. Format: ADME, organism-based. The gist of the method: (§1)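 Male Fischer 344 rats (200–250 g), fed ad libitum, under intramuscular ketamine:xylazine anesthesia, got ~85 μCi radiotracer in 0.3 mL sterile water by tail-vein catheter. Groups of four were killed at 5, 30, 60 or 120 min. Dissected tissues were weighed and gamma-counted with dose standards. Counts were decay-corrected and given as %ID/g, mean ± standard error. Tissues were compared by one-way ANOVA.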

For data set [2], the species on record is Rattus norvegicus. Briefly: Radioactivity distribution in liver of normal fischer rat after injection of [18F]-fluoro-2-methyl-2-(methylamino)propanoic acid after 60 min. The settings on record: in vivo, 1 h. Format: ADME, organism-based. The gist of the method: (§2)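 Male Fischer 344 rats (200–250 g), fed ad libitum, anesthetized with intramuscular ketamine:xylazine (1:1, 0.1 mL/100 g). About 85 μCi tracer in 0.3 mL sterile water was given by tail-vein catheter. Groups of four were killed at 5, 30, 60 or 120 min. Tissues were weighed and gamma-counted against dose standards, decay-corrected, and expressed as %ID/g (mean ± standard error).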

Data set [3] is filed under the species Rattus norvegicus. Put plainly: Radioactivity distribution in testis of normal fischer rat after injection of [18F]-fluoro-2-methyl-2-(methylamino)propanoic acid after 30 min. Format: ADME, organism-based. The settings on record: in vivo, 0.5 h. The gist of the method:
as §1

The species named for data set [4] is Rattus norvegicus. Briefly: Radioactivity distribution in lung of normal fischer rat after injection of [18F]-fluoro-2-methyl-2-(methylamino)propanoic acid after 60 min. Format: ADME, organism-based. The settings on record: in vivo, 1 h. The gist of the method:
as §2

For data set [5], the species on record is Rattus norvegicus. Briefly: Radioactivity distribution in brain of normal fischer rat after injection of [18F]-fluoro-2-methyl-2-(methylamino)propanoic acid after 30 min. Format: ADME, organism-based. The settings on record: in vivo, 0.5 h. The gist of the method: (§3)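 Normal male Fischer 344 rats (200–250 g), anesthetized with i.m. ketamine:xylazine (1:1), got ~85 μCi of tracer in 0.3 mL sterile water i.v. via tail-vein catheter. Groups of four were killed at 5, 30, 60 or 120 min. Tissues were weighed and gamma-counted against dose standards, and counts were decay-corrected to %ID/g. Results are mean ± standard error (n = 4), compared by one-way ANOVA.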

The species entered for data set [6] is Rattus norvegicus. Put plainly: Radioactivity distribution in muscle of normal fischer rat after injection of [18F]-fluoro-2-methyl-2-(methylamino)propanoic acid after 60 min. The settings on record: in vivo, 1 h. Format: ADME, organism-based, Muscle tissue. The gist of the method:
as §2

For data set [7], the species on record is Rattus norvegicus. Put plainly: Radioactivity distribution in tumor of tumor-bearing fischer rat after injection of [18F]-fluoro-2-methyl-2-(methylamino)propanoic acid after 60 min. The settings on record: in vivo, 1 h.
Data set [8] is filed under the species Rattus norvegicus. Briefly: Radioactivity distribution in spleen of normal fischer rat after injection of [18F]-fluoro-2-methyl-2-(methylamino)propanoic acid after 30 min. Format: ADME, organism-based. The settings on record: in vivo, 0.5 h. The gist of the method: as §1
The species named for data set [9] is Rattus norvegicus. Briefly: Radioactivity distribution in muscle of normal fischer rat after injection of [18F]-fluoro-2-methyl-2-(methylamino)propanoic acid after 120 min. Format: ADME, organism-based, Muscle tissue. The settings on record: in vivo, 2 h. The gist of the method:
as §2

For data set [10], the species on record is Rattus norvegicus. Briefly: Radioactivity distribution in testis of normal fischer rat after injection of [18F]-fluoro-2-methyl-2-(methylamino)propanoic acid after 120 min. Format: ADME, organism-based. The settings on record: in vivo, 2 h. The gist of the method:
as §1

The species named for data set [11] is Rattus norvegicus. Briefly: Radioactivity distribution in pancreas of normal fischer rat after injection of [18F]-fluoro-2-methyl-2-(methylamino)propanoic acid after 120 min. Format: ADME, organism-based. The settings on record: in vivo, 2 h. The gist of the method: as §2
The species entered for data set [12] is Rattus norvegicus. Briefly: Radioactivity distribution in heart of normal fischer rat after injection of [18F]-fluoro-2-methyl-2-(methylamino)propanoic acid after 60 min. Format: ADME, organism-based. The settings on record: in vivo, 1 h. The gist of the method: as §3
For data set [13], the species on record is Rattus norvegicus. Briefly: Radioactivity distribution in testis of normal fischer rat after injection of [18F]-fluoro-2-methyl-2-(methylamino)propanoic acid after 5 min. Format: ADME, organism-based. The settings on record: in vivo. The gist of the method:
as §1

Data set [14] is filed under the species Rattus norvegicus. Briefly: Radioactivity distribution in tumor of tumor-bearing fischer rat after injection of [18F]-fluoro-2-methyl-2-(methylamino)propanoic acid after 5 min. The settings on record: in vivo.
Data set [15] is filed under the species Rattus norvegicus. Briefly: Radioactivity distribution in heart of normal fischer rat after injection of [18F]-fluoro-2-methyl-2-(methylamino)propanoic acid after 30 min. Format: ADME, organism-based. The settings on record: in vivo, 0.5 h. The gist of the method: as §3
Data set [16] is filed under the species Rattus norvegicus. Put plainly: Radioactivity distribution in bone of normal fischer rat after injection of [18F]-fluoro-2-methyl-2-(methylamino)propanoic acid after 5 min. Format: ADME, organism-based, Bone element. The settings on record: in vivo. The gist of the method:
as §3

The species entered for data set [17] is Rattus norvegicus. Briefly: Radioactivity distribution in spleen of normal fischer rat after injection of [18F]-fluoro-2-methyl-2-(methylamino)propanoic acid after 5 min. Format: ADME, organism-based. The settings on record: in vivo. The gist of the method:
as §1

The species entered for data set [18] is Rattus norvegicus. Put plainly: Radioactivity distribution in bone of normal fischer rat after injection of [18F]-fluoro-2-methyl-2-(methylamino)propanoic acid after 120 min. Format: ADME, organism-based, Bone element. The settings on record: in vivo, 2 h. The gist of the method:
as §3

For data set [19], the species on record is Rattus norvegicus. Briefly: Radioactivity distribution in kidney of normal fischer rat after injection of [18F]-fluoro-2-methyl-2-(methylamino)propanoic acid after 120 min. Format: ADME, organism-based. The settings on record: in vivo, 2 h. The gist of the method:
as §3

The species entered for data set [20] is Rattus norvegicus. Briefly: Radioactivity distribution in pancreas of normal fischer rat after injection of [18F]-fluoro-2-methyl-2-(methylamino)propanoic acid after 5 min. Format: ADME, organism-based. The settings on record: in vivo. The gist of the method:
as §2

For data set [21], the species on record is Rattus norvegicus. Put plainly: Radioactivity distribution in blood of normal fischer rat after injection of [18F]-fluoro-2-methyl-2-(methylamino)propanoic acid after 5 min. The settings on record: in vivo. Format: ADME, organism-based. The gist of the method: as §3
For data set [22], the species on record is Rattus norvegicus. Briefly: Radioactivity distribution in muscle of normal fischer rat after injection of [18F]-fluoro-2-methyl-2-(methylamino)propanoic acid after 30 min. Format: ADME, organism-based, Muscle tissue. The settings on record: in vivo, 0.5 h. The gist of the method:
as §2

For data set [23], the species on record is Rattus norvegicus. Put plainly: Radioactivity distribution in kidney of normal fischer rat after injection of [18F]-fluoro-2-methyl-2-(methylamino)propanoic acid after 60 min. Format: ADME, organism-based. The settings on record: in vivo, 1 h. The gist of the method: as §3

Turning to `CNC(C)(C[18F])C(=O)O.Cl` (stereo not drawn), the ID/g in the data set filed under Rattus norvegicus [1] is 0.08%; in the data set filed under Rattus norvegicus [2], 0.78% and 0.85%; in the data set listed under Rattus norvegicus [3] it was 0.11%; in the data set listed under Rattus norvegicus [4], 0.38% and 0.26%; in the data set filed under Rattus norvegicus [5], 0.04%; in the data set listed under Rattus norvegicus [6], 0.15% and 0.19%. Also, the ID/g was 2.28% in the data set filed under Rattus norvegicus [7]; 0.75% in the data set filed under Rattus norvegicus [8]; 0.13% and 0.16% in the data set listed under Rattus norvegicus [9]; 0.06% and 0.08% in the data set filed under Rattus norvegicus [10]; 2.88% and 1.74% in the data set filed under Rattus norvegicus [11]; 0.2% and 0.25% in the data set listed under Rattus norvegicus [12]. Also, the ID/g is 0.17% and 0.19% in the data set listed under Rattus norvegicus [13]; 1.29% in the data set listed under Rattus norvegicus [14]; 0.23% in the data set filed under Rattus norvegicus [15]; 0.34% and 0.33% in the data set filed under Rattus norvegicus [16]; 0.44% and 0.47% in the data set listed under Rattus norvegicus [17]; 0.2% and 0.19% in the data set listed under Rattus norvegicus [18]. Besides, the ID/g in the data set filed under Rattus norvegicus [19] is 1.36% and 1.59%; in the data set filed under Rattus norvegicus [20] it was 2.73% and 2.95%; in the data set filed under Rattus norvegicus [21], 0.61% and 0.69%; in the data set filed under Rattus norvegicus [22], 0.16%; in the data set listed under Rattus norvegicus [23], 2.73% and 2.79%.
